Data reported in ChEMBL document CHEMBL4513216, “Probing the Open Global Health Chemical Diversity Library for Multistage-Active Starting Points for Next-Generation Antimalarials” (ACS Infect Dis, 2020).

Assay: Toxicity liver stage against HepG2, at 10uM
Type: cell-based
Set-up: test concentration 10 uM, cell line HepG2-A16-CD81EGFP
Conditions: human, HepG2-A16-CD81EGFP cells; read-out: INHIBITION
Outline: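 Uninfected HepG2-A16-CD81EGFP cells, 3 × 10^3 per well, 1536-well, plated on prespotted compound at 10 μM final, parasite-free screening media added to match infected plates; puromycin 10 μM positive, DMSO 0.5% negative; run in parallel with 48 h PbLuc assay at 37 °C, 5% CO2; viability by CellTiter-Glo luminescence, normalized to controls.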

SMILES | cytotoxicity at 10 µM [%]
Cc1cc(C)n2c(CCCNS(=O)(=O)c3ccc(F)cc3)nnc2n1 | 2.38
O=C(c1ccc(Cl)s1)N1CC(c2nc(-c3ccc[nH]c3=O)no2)C1 | -1.26
CN1CCN([C@@H]2CCN(C(N)=O)[C@H]2Cc2ccccc2)CC1 | 2.41
CCO[C@@H]1CC[C@H]2[C@H]1OCCN2S(=O)(=O)c1cn(C)cn1 | 5.59
O=C1CC2(CCN(c3nncs3)C2)CN1c1cncnc1 (stereo not drawn) | -0.376
Cc1nnc(N2C[C@H](C(=O)NCc3ccco3)[C@@H]3CCO[C@@H]3C2)s1 | 8.5
Cc1ccc(C(=O)N2C[C@@H]3COC[C@]3(COCc3cccnc3)C2)cn1 | 0.719
Cc1ccc(N2N=C(C(=O)NCC3CC3)S(=O)(=O)c3cccnc32)cc1 | 6.72
COCCNC(=O)Cn1cc2c(n1)c(C)nn2C | 4.6
CN(C)C(=O)CN1CCC(c2c(C(N)=O)sc3ncccc23)C1 (stereo not drawn) | 8.42
CC(C)(C)c1ccc2c(c1)CCN2C(=O)c1[nH]c(=O)[nH]c(=O)c1N | 7.22
Brc1cnc(NCCCOCC2CCOCC2)nc1 | 16.8
CCn1c(=O)n(CCC(=O)N(C)Cc2ccc(C)o2)c2ccccc21 | -2.42
CC(C)(C)OC(=O)N1CSC[C@@H]1C(=O)NCc1ccc(C#N)cc1 | 11.6
Cc1cc2ncc(C(C)NCc3cccnc3)c(C)n2n1 (stereo not drawn) | -0.0764
CN1CCCC(N(C)S(=O)(=O)c2cccc3ncccc23)C1 (stereo not drawn) | -6.46
Cc1ccc(-c2noc(C(C)(C)NS(C)(=O)=O)n2)cc1F | 2.77
c1ccc2[nH]c(C3CCN(Cc4noc(C5CC5)n4)CC3)cc2c1 | 7.67
CC(C)c1cc(CN(C)C(=O)CN2CCCCC2=O)no1 | 8.01
CN(C)c1cnn(CC(=O)N2CCCCCC2)c(=O)c1 | -10.6
CCc1cc(N(C)CCC(O)c2ccccc2)n2nccc2n1 (stereo not drawn) | -1.14
CNc1cc(C)nc(-c2cc(NC3CCNCC3)nc3[nH]ccc23)n1 | -2.98

SMILES | cytotoxicity at 10 µM [%]
COCCN1CCC(CN(CC2CCCO2)C(=O)Cn2cccn2)CC1 (stereo not drawn) | -3.79
CCn1ncnc1CN1CCC(CNC(=O)c2cccc(C)n2)C1 (stereo not drawn) | 8.57
Cn1nc2c(c1NC(=O)c1ccc(C3CCCN3C3CCC3)s1)CCC2 (stereo not drawn) | -5.08
CC(c1cccc(Cl)c1)N(C)Cc1nc2c(cnn2C)c(=O)[nH]1 (stereo not drawn) | -10.5
Cc1cc(C)n(CC2CCCN2C(=O)c2cccn3ccnc23)n1 (stereo not drawn) | -7.45
Cc1nc(C2CCCN2C(=O)c2csc3c2CCCC3)no1 (stereo not drawn) | -10.3
Cc1cc(C2CCCN2C(=O)c2cc3c(s2)CCC3)no1 (stereo not drawn) | -11
COc1cccc(C2CCCN2CCCNS(C)(=O)=O)c1 (stereo not drawn) | -2
Cc1nc(C)n(CC2CCCN2Cc2cn3cc(Cl)ccc3n2)n1 (stereo not drawn) | -16.7
COc1ccc(S(=O)(=O)N2CCc3ccc(F)cc32)cc1C(=O)O | -11.4
Cn1cc(CN2CCC(F)(F)C3(CCN(c4cccnc4)C3)C2)cn1 (stereo not drawn) | 3.89
COCCN1C[C@@H]2[C@@H](OC)CCN(Cc3ccc(C)o3)[C@@H]2C1 | -4.42
COc1ncccc1C(=O)N1CC[C@H]2C[C@H](c3nnc(C)[nH]3)O[C@@H]2C1 | 2.4
COCCN1CCC2(C1)c1ccccc1S(=O)(=O)N2Cc1ccccc1 (stereo not drawn) | 10.5
CN(C)CC(=O)N1CCC2(CCc3cc(-c4cccnc4)ccc32)CC1 | 4.01
COc1ccc(CN2CCC3(CC2)CC(c2cccnc2)CO3)cc1 (stereo not drawn) | -0.259
Cn1cc2c(n1)C(CNCc1ccco1)OCC2 (stereo not drawn) | -1.54
CN(Cc1ccco1)[C@@H]1CN(Cc2ccco2)[C@@H]2CCCO[C@H]12 | 1.41
COCCN1C(=O)CCC12CCC(NCc1ccc(OC)cc1)CC2 (stereo not drawn) | 11.5
Cc1ccoc1C1=NNC(=CN2CCn3c(nnc3C(C)C)C2)O1 | -13.1
O=C(Cn1ccc(=O)cc1)N1C[C@@H]2CC[C@H]1CN(c1ncccn1)C2 | 4.52
